ChEMBL document CHEMBL4689842, “EUbOPEN Chemogenomics Library wave 1” (2021)

Tested on: U2OS
Assay: Multiplex assay against U2OS
Format: toxicity, cell-based
Settings: human
Outline: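 Live cells were stained at seeding with Hoechst33342, BioTracker Green Microtubule Cytoskeleton Dye, MitoTracker Red and Annexin V Alexa Fluor 680, then imaged on a CQ1 microscope at 37°C and 5% CO2 after compound addition. CellPathfinder machine-learning gating split cells into Hoechst high-intensity objects or normal cells. Normal cells were split into healthy, pyknosed or fragmented nuclei, and pyknosed cells into mitotic or apoptotic. Tubulin, mitochondrial-mass and membrane-permeability phenotypes are per cents of healthy-nucleus cells.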

[1] = 12 h, 1 µM, compound concentration 1 uM, replicate 1
[2] = 12 h, 1 µM, compound concentration 1 uM, replicate 2
[3] = 12 h, 10 µM, compound concentration 10 uM, replicate 1
[4] = 12 h, 10 µM, compound concentration 10 uM, replicate 2
[5] = 24 h, 1 µM, compound concentration 1 uM, replicate 1
[6] = 24 h, 1 µM, compound concentration 1 uM, replicate 2
[7] = 24 h, 10 µM, compound concentration 10 uM, replicate 1
[8] = 24 h, 10 µM, compound concentration 10 uM, replicate 2
[9] = 48 h, 1 µM, compound concentration 1 uM, replicate 1
[10] = 48 h, 1 µM, compound concentration 1 uM, replicate 2
[11] = 48 h, 10 µM, compound concentration 10 uM, replicate 1
[12] = 48 h, 10 µM, compound concentration 10 uM, replicate 2

CCc1cccc(CC)c1NC(=O)c1nn(C)c2c1CCc1cnc(Nc3ccc(C(=O)NC4CCN(C)CC4)cc3OC(F)(F)F)nc1-2
Population Apoptotic (%) [1]: 34% | Population Fragmented Nuclei (%) [1]: 18% | Population Healthy Nuclei (%) [1]: 60% | Population Hoechst High Intensity Objects (%) [1]: 9% | Population Membrane Permeable-Phenotype (%) [1]: 3% | Population Mitochondria Different-Phenotype (%) [1]: 22% | Population Mitotic Cells (%) [1]: 65% | Population Normal (%) [1]: 90% | Population Pyknosed Nuclei (%) [1]: 20% | Population Tubulin-Different-Phenotype (%) [1]: 12% | Total Cell Count [1]: 191 | Population Apoptotic (%) [2]: 40% | Population Fragmented Nuclei (%) [2]: 1% | Population Healthy Nuclei (%) [2]: 83% | Population Hoechst High Intensity Objects (%) [2]: 13% | Population Membrane Permeable-Phenotype (%) [2]: 5% | Population Mitochondria Different-Phenotype (%) [2]: 14% | Population Mitotic Cells (%) [2]: 60% | Population Normal (%) [2]: 86% | Population Pyknosed Nuclei (%) [2]: 15% | Population Tubulin-Different-Phenotype (%) [2]: 18% | Total Cell Count [2]: 51 | Population Apoptotic (%) [3]: 50% | Population Fragmented Nuclei (%) [3]: 18% | Population Healthy Nuclei (%) [3]: 54% | Population Hoechst High Intensity Objects (%) [3]: 5% | Population Membrane Permeable-Phenotype (%) [3]: 34% | Population Mitochondria Different-Phenotype (%) [3]: 97% | Population Mitotic Cells (%) [3]: 50% | Population Normal (%) [3]: 94% | Population Pyknosed Nuclei (%) [3]: 26% | Population Tubulin-Different-Phenotype (%) [3]: 99% | Total Cell Count [3]: 156 | Population Apoptotic (%) [4]: 46% | Population Fragmented Nuclei (%) [4]: 12% | Population Healthy Nuclei (%) [4]: 70% | Population Membrane Permeable-Phenotype (%) [4]: 15% | Population Mitochondria Different-Phenotype (%) [4]: 98% | Population Mitotic Cells (%) [4]: 53% | Population Pyknosed Nuclei (%) [4]: 17% | Population Tubulin-Different-Phenotype (%) [4]: 86% | Total Cell Count [4]: 75 | Population Apoptotic (%) [5]: 44% | Population Fragmented Nuclei (%) [5]: 15% | Population Healthy Nuclei (%) [5]: 64% | Population Hoechst High Intensity Objects (%) [5]: 7% | Population Membrane Permeable-Phenotype (%) [5]: 3% | Population Mitochondria Different-Phenotype (%) [5]: 18% | Population Mitotic Cells (%) [5]: 55% | Population Normal (%) [5]: 92% | Population Pyknosed Nuclei (%) [5]: 20% | Population Tubulin-Different-Phenotype (%) [5]: 11% | Total Cell Count [5]: 190 | Population Apoptotic (%) [6]: 37% | Population Fragmented Nuclei (%) [6]: 7% | Population Healthy Nuclei (%) [6]: 81% | Population Hoechst High Intensity Objects (%) [6]: 10% | Population Membrane Permeable-Phenotype (%) [6]: 5% | Population Mitochondria Different-Phenotype (%) [6]: 12% | Population Mitotic Cells (%) [6]: 62% | Population Normal (%) [6]: 89% | Population Pyknosed Nuclei (%) [6]: 11% | Population Tubulin-Different-Phenotype (%) [6]: 19% | Total Cell Count [6]: 53 | Population Apoptotic (%) [7]: 56% | Population Fragmented Nuclei (%) [7]: 20% | Population Healthy Nuclei (%) [7]: 48% | Population Hoechst High Intensity Objects (%) [7]: 5% | Population Membrane Permeable-Phenotype (%) [7]: 40% | Population Mitochondria Different-Phenotype (%) [7]: 100% | Population Mitotic Cells (%) [7]: 43% | Population Normal (%) [7]: 94% | Population Pyknosed Nuclei (%) [7]: 30% | Population Tubulin-Different-Phenotype (%) [7]: 97% | Total Cell Count [7]: 156 | Population Apoptotic (%) [8]: 50% | Population Fragmented Nuclei (%) [8]: 15% | Population Healthy Nuclei (%) [8]: 63% | Population Hoechst High Intensity Objects (%) [8]: 2% | Population Membrane Permeable-Phenotype (%) [8]: 26% | Population Mitochondria Different-Phenotype (%) [8]: 91% | Population Mitotic Cells (%) [8]: 50% | Population Normal (%) [8]: 97% | Population Pyknosed Nuclei (%) [8]: 20% | Population Tubulin-Different-Phenotype (%) [8]: 73% | Total Cell Count [8]: 77 | Population Apoptotic (%) [9]: 46% | Population Fragmented Nuclei (%) [9]: 19% | Population Healthy Nuclei (%) [9]: 54% | Population Hoechst High Intensity Objects (%) [9]: 9% | Population Membrane Permeable-Phenotype (%) [9]: 5% | Population Mitochondria Different-Phenotype (%) [9]: 18% | Population Mitotic Cells (%) [9]: 53% | Population Normal (%) [9]: 90% | Population Pyknosed Nuclei (%) [9]: 25% | Population Tubulin-Different-Phenotype (%) [9]: 17% | Total Cell Count [9]: 179 | Population Apoptotic (%) [10]: 9% | Population Fragmented Nuclei (%) [10]: 16% | Population Healthy Nuclei (%) [10]: 72% | Population Hoechst High Intensity Objects (%) [10]: 4% | Population Membrane Permeable-Phenotype (%) [10]: 7% | Population Mitochondria Different-Phenotype (%) [10]: 19% | Population Mitotic Cells (%) [10]: 90% | Population Normal (%) [10]: 95% | Population Pyknosed Nuclei (%) [10]: 11% | Population Tubulin-Different-Phenotype (%) [10]: 23% | Total Cell Count [10]: 49 | Population Apoptotic (%) [11]: 57% | Population Fragmented Nuclei (%) [11]: 27% | Population Healthy Nuclei (%) [11]: 34% | Population Hoechst High Intensity Objects (%) [11]: 5% | Population Membrane Permeable-Phenotype (%) [11]: 57% | Population Mitochondria Different-Phenotype (%) [11]: 95% | Population Mitotic Cells (%) [11]: 42% | Population Normal (%) [11]: 94% | Population Pyknosed Nuclei (%) [11]: 38% | Population Tubulin-Different-Phenotype (%) [11]: 98% | Total Cell Count [11]: 188 | Population Apoptotic (%) [12]: 44% | Population Fragmented Nuclei (%) [12]: 11% | Population Healthy Nuclei (%) [12]: 51% | Population Membrane Permeable-Phenotype (%) [12]: 35% | Population Mitochondria Different-Phenotype (%) [12]: 86% | Population Mitotic Cells (%) [12]: 55% | Population Pyknosed Nuclei (%) [12]: 37% | Population Tubulin-Different-Phenotype (%) [12]: 64% | Total Cell Count [12]: 97
